Measured values from ChEMBL document CHEMBL1133159, “Conformationally constrained analogues of diacylglycerol (DAG). 17. Contrast between sn-1 and sn-2 DAG lactones in binding to protein kinase C” (J Med Chem, 2000).

Tests used:
[1] = target: T1, Protein kinase C alpha type (Homo sapiens, UniProt P17252); assay: Affinity for protein kinase-C alpha (PK-C alpha)
Outline: (§1)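 Competitive displacement of bound [20-3H]phorbol 12,13-dibutyrate (PDBU) from recombinant single-isozyme PK-Cα in the presence of phosphatidylserine. ID50 was obtained by fitting the inhibition data points to a theoretical noncooperative competition curve.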

[2] = Partition coefficient (logP); type: physicochemical; conditions: octanol/water
[3] = target: T1, Protein kinase C alpha type; assay: Affinity for protein kinase C alpha; outline: as §1

Ki [1] [nM]	logP [2]	Ki [3] [nM]	Compound
1200	6.3	1200	CCCCCCCC/C=C1\CC([C@H](CO)OC(=O)CCCCCCCC)OC1=O (stereo not given in full)
1000		1000	CCCCCCCCCCCCCC(=O)O[C@@H](CO)C1CCC(=O)O1 (stereo not given in full)
1760		1760	CCCCCCCC/C=C1/CC([C@H](CO)OC(=O)CCCCCCCC)OC1=O (stereo not given in full)
		565	CCCCCCCC/C=C1/CC([C@H](CO)OC(=O)CC(C)C)OC1=O (stereo not given in full)
		579	CCCCCCCC/C=C1\CC([C@H](CO)OC(=O)CC(C)C)OC1=O (stereo not given in full)

The next lines start with the compound.

Compound	Ki [1] [nM]	logP [2]	Ki [3] [nM]
CC(C)C(C/C=C1/CC([C@H](CO)OC(=O)CC(C(C)C)C(C)C)OC1=O)C(C)C (stereo not given in full)	327		
CCCCCCCCC(=O)O[C@@H](CO)C1C/C(=C\CC(C(C)C)C(C)C)C(=O)O1 (stereo not given in full)	1090	6.08	
CCCCCCCCC/C=C1/CC(CO)(COC(=O)CC(C)C)OC1=O (stereo not given)			13
CCCCCCCCC(=O)O[C@@H](CO)C1C/C(=C/CC(C(C)C)C(C)C)C(=O)O1 (stereo not given in full)	499		
CCCCCCCCCC(=O)OCC1(CO)C/C(=C/CC(C)C)C(=O)O1 (stereo not given)			2.3
CCCCCCC/C=C/CCCCCCC/C=C1/CC(CO)(COC(C)=O)OC1=O (stereo not given)			24
CC(C)C(C/C=C1\CC([C@H](CO)OC(=O)CC(C(C)C)C(C)C)OC1=O)C(C)C (stereo not given in full)	679	5.86	
CCCCCCCC/C=C/CCCCCCCC(=O)OCC1(CO)CCC(=O)O1 (stereo not given)			96
CCCCCCCC/C=C1/CC([C@H](CO)OC(=O)CC(C(C)C)C(C)C)OC1=O (stereo not given in full)	565		
